Assay results: the array DNA melting data of Ke et al. (doi:10.1101/2024.01.08.574731)

Tests used:
[1] = melting temperature; fluorescence melt of hairpins on a sequencing array, two-state fit, raised by 9.35 °C to match UV melts; conditions: sodium 0.088 M
How it was run: (§1)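 To match UV melts, fitted temperatures were raised by 9.35 °C. These fits were bootstrapped two-state models that gave melting temperature and folding enthalpy, combined by inverse variance over four replicates. The input was normalised Cy3 fluorescence of library hairpins with annealed Cy3 and quencher oligos on a sequenced MiSeq flow cell, imaged in 50 mM Na-HEPES pH 8.0, 25 mM NaCl in 2.5 °C steps up to 60 °C.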

[2] = folding enthalpy; higher = less favourable; fluorescence melt of hairpins on a sequencing array, two-state fit; conditions: sodium 0.088 M
How it was run: as §1

Row | Sequence | Tm [1] | folding enthalpy [2]
1 | GATCAAATTGTTGATC ((((((....)))))) | 41.8 °C | -28.3 kcal/mol
2 | GGGCTTCGAAAGAAACCC (((.(((....))).))) | 49.6 °C | -30.2 kcal/mol
3 | GGACTACGAAAGTACTCC (((.(((....))).))) | 34.9 °C | -13.3 kcal/mol
4 | GCCTAGTCGAAAGACGGC (((..(((....)))))) | 51.6 °C | -21 kcal/mol
5 | GTGGTGCGAAAGCAACAC (((.(((....))).))) | 68.9 °C | -28.8 kcal/mol
6 | GGGGCCGAAAGGCCTCCC ((((((....)))..))) | 54.8 °C | -9.22 kcal/mol
7 | GATCAGTGTCTGATC ((((((...)))))) | 50 °C | -34.8 kcal/mol
8 | GCAAAGCGAAAGCCCTGC (((..((....))..))) | 28.5 °C | -10.3 kcal/mol
9 | GGAATTGAAAAATTCC ((((((....)))))) | 48 °C | -28.9 kcal/mol
10 | GTTCAAGCGAAAGCTAAC (((..(((....)))))) | 24.9 °C | -11.4 kcal/mol
11 | GCAGCAACGAAAGTTTGC (((..(((....)))))) | 35.8 °C | -17.1 kcal/mol
12 | GGGTGAGGAAACCCACCC (((((.(....).))))) | 51.7 °C | -50.9 kcal/mol
13 | GATCCTGCAGAGGATC ((((((....)))))) | 56 °C | -39.5 kcal/mol
14 | GGAAACCGAAAGGTGTCC (((.(((....))).))) | 52.4 °C | -31.1 kcal/mol
15 | GCAGCAGGAAACTGTTGC (((.(((....))).))) | 52.1 °C | -52.3 kcal/mol
16 | GATCTTAGCAAAGATC ((((((....)))))) | 42.4 °C | -30.9 kcal/mol
17 | CGTTCGCGGAAACGCACG (((..(((....)))))) | 40.4 °C | -13.6 kcal/mol
18 | GATCCAGGAATGGATC ((((((....)))))) | 54 °C | -40.6 kcal/mol
19 | GTCTAGTCGAAAGACGAC (((..(((....)))))) | 39.4 °C | -14.3 kcal/mol
20 | GATCAACGAGTTGATC ((((((....)))))) | 55.6 °C | -51 kcal/mol
21 | GCTTCGCGAAAGCGACGC ((.((((....)))).)) | 60.9 °C | -22.5 kcal/mol
22 | GTAATGCCGAAAGGCTAC (((..(((....)))))) | 26.8 °C | -9.18 kcal/mol
23 | GTGTAACGAAAGTTTCAC (((.(((....))).))) | 44.9 °C | -22.9 kcal/mol

Row | Sequence | Tm [1] | folding enthalpy [2]
24 | GTCCACGAAAGTGTCGAC ((((((....)))..))) | 33.8 °C | -14 kcal/mol
25 | GCTAAGCGAAAGCATCGC ((.(.((....)).).)) | 30.7 °C | -11.1 kcal/mol
26 | GGGAGTTCGAAAGAACCC (((..(((....)))))) | 47.9 °C | -18.2 kcal/mol
27 | GATCAGTTTGCTGATC ((((((....)))))) | 53.8 °C | -44.1 kcal/mol
28 | GATCAGTCTGCTGATC ((((((....)))))) | 52.7 °C | -41.6 kcal/mol
29 | GCTAGGCGAAAGCATAGC ((((.((....)).)))) | 64.6 °C | -32.7 kcal/mol
30 | GTTAACCGAAAGGTGAAC (((.(((....))).))) | 48.9 °C | -27.7 kcal/mol
31 | GCTGCGCGAAAGCTCGGC ((.(.((....)).).)) | 48.3 °C | -22.4 kcal/mol
32 | GTACACGAAAGTGTAC ((((((....)))))) | 68.3 °C | -30.2 kcal/mol
33 | GTAGATCGAAAGATTTAC (((.(((....))).))) | 39.5 °C | -30.4 kcal/mol
34 | GGGTTCACGAAAGTGCCC (((..(((....)))))) | 41.2 °C | -19.6 kcal/mol
35 | GTGTATCGAAAGATTCAC (((.(((....))).))) | 44.7 °C | -36.9 kcal/mol
36 | GTTGCTGGAAACAGCAGC (.(((((....))))).) | 54.5 °C | -26.3 kcal/mol
37 | GTAAGTGAAAACTTAC ((((((....)))))) | 48.7 °C | -27.4 kcal/mol
38 | GATCCTTGTAGGATC ((((((...)))))) | 55.1 °C | -34.4 kcal/mol
39 | GCGATAGCGAAAGCTCGC (((..(((....)))))) | 51.5 °C | -18.5 kcal/mol
40 | GCGGTTGCCCGC ((((....)))) | 62 °C | -14.9 kcal/mol
41 | GCTAGGCGAAAGCATCGC ((.(.((....)).).)) | 38 °C | -15.9 kcal/mol
42 | GGTACTGGAAACAGTGTC (..((((....))))..) | 28.9 °C | -13.9 kcal/mol
43 | GGATTTGCGAAAGCATCC (((..(((....)))))) | 38.9 °C | -16.4 kcal/mol
44 | GACGGTGGAAACATCGTC ((((.((....)).)))) | 53.7 °C | -43.6 kcal/mol
45 | GTTCCTCGAAAGAGCAAC (((.(((....))).))) | 29.4 °C | -14.3 kcal/mol
46 | GTTGTTGGAAACAATGAC ((..(((....)))..)) | 38.5 °C | -13.9 kcal/mol

Row | Sequence | Tm [1] | folding enthalpy [2]
47 | GGTACCGAAAGGTCACC ((((((....))).))) | 46.8 °C | -17.7 kcal/mol
48 | GATCGCTGACGCGATC ((((((....)))))) | 66.7 °C | -36.5 kcal/mol
49 | CGGACGGAAACGTGGCCG ((((((....)))..))) | 44.1 °C | -25.7 kcal/mol
50 | GCCAAGCGAAAGCTGGC (((.(((....)))))) | 68.5 °C | -28.3 kcal/mol
51 | GCCATTCGAAAGAACGGC (((.(((....))).))) | 49.6 °C | -40.1 kcal/mol
52 | GGTGAGGGAAACCTTGCC ((..(((....)))..)) | 41.8 °C | -21.7 kcal/mol
53 | GGGACGCCGAAAGGCCCC (((..(((....)))))) | 45.4 °C | -13.7 kcal/mol
54 | GATCAGACCTCTGATC ((((((....)))))) | 48.4 °C | -40.6 kcal/mol
55 | GCATCAGGAAACCAATGC ((((..(....)..)))) | 23.8 °C | -12.1 kcal/mol
56 | GCCATCGAAAGATGGGGC ((((((....)))..))) | 54.4 °C | -12.8 kcal/mol
57 | GAACACGAAAGTGGTTTC ((((((....)))..))) | 35.5 °C | -14 kcal/mol
58 | GAAGACGAAAGTCCTTTC ((((((....)))..))) | 29.6 °C | -11.6 kcal/mol
59 | GTACCCGAAAGGGCGTAC ((((((....)))..))) | 34.2 °C | -14.3 kcal/mol
60 | GGTTCGGAAACGAACC ((((((....)))))) | 67.3 °C | -33.2 kcal/mol
61 | GATCGAGAACTCGATC ((((((....)))))) | 57 °C | -37.6 kcal/mol
62 | GGTCTCGCGAAAGCGACC (((..(((....)))))) | 33.2 °C | -9.72 kcal/mol
63 | GCGTCGCGAAAGCAAAGC ((.(.((....)).).)) | 62.6 °C | -21.3 kcal/mol
64 | GTCTCGGCGAAAGCCGAC (((..(((....)))))) | 35.6 °C | -4.96 kcal/mol
65 | GTTCTCGCGAAAGCGAAC (((..(((....)))))) | 27.8 °C | -7.5 kcal/mol
66 | GGAGATCGAAAGATTTCC (((.(((....))).))) | 46.5 °C | -33 kcal/mol
67 | GGGTGCACGAAAGTGCCC (((..(((....)))))) | 52.6 °C | -12.9 kcal/mol
68 | GTGCTCCGAAAGGAACAC (((.(((....))).))) | 52.2 °C | -46.5 kcal/mol
69 | GCATGGCGAAAGCTAGGC ((.(.((....)).).)) | 52.2 °C | -21.6 kcal/mol

Row | Sequence | Tm [1] | folding enthalpy [2]
70 | GCCCTATCGAAAGATGGC (((..(((....)))))) | 37.5 °C | -23.5 kcal/mol
71 | GGCATGGGAAACTGTGCC ((((..(....)..)))) | 48.2 °C | -29.8 kcal/mol
72 | GGTATCCGAAAGGACACC (((.(((....))).))) | 47.5 °C | -25.2 kcal/mol
73 | GGTAGGGGAAACCTTACC ((((.((....)).)))) | 44.1 °C | -30.5 kcal/mol
74 | GTATTCGGAAACGAATGC (.(((((....))))).) | 48.6 °C | -29.1 kcal/mol
75 | GAGCATGGAAACGTGCTC (((((.(....).))))) | 52.9 °C | -47.3 kcal/mol
76 | GGCATTTCGAAAGAAGCC (((..(((....)))))) | 34.4 °C | -20.2 kcal/mol
77 | GATCATTAGGATGATC ((((((....)))))) | 47.8 °C | -35.3 kcal/mol
78 | GGCCACGGAAACGTAGCC (((.(((....))).))) | 50.8 °C | -28 kcal/mol
79 | GCGTGGCGAAAGCTTCGC (((..((....))..))) | 59.5 °C | -23.6 kcal/mol
80 | GATCACGATCGTGATC ((((((....)))))) | 59.6 °C | -47.4 kcal/mol
81 | GATCGACTGTCGATC ((((((...)))))) | 51.4 °C | -49 kcal/mol
82 | GCACACGGAAACGTGTAC (.(((((....))))).) | 41.2 °C | -13.8 kcal/mol
83 | GCGGGCGAAAGCCCTCGC ((((((....)))..))) | 50 °C | -13.1 kcal/mol
84 | GGTGTCCGAAAGGAAACC (((.(((....))).))) | 52.7 °C | -27.9 kcal/mol
85 | GCGAAGCGAAAGCTGTGC ((..(((....)))..)) | 46.5 °C | -8.75 kcal/mol
86 | GTGAGCGCGAAAGCGCAC (((..(((....)))))) | 52.2 °C | -11.1 kcal/mol
87 | GATGACACGAAAGTGATC (((..(((....)))))) | 30.9 °C | -11.4 kcal/mol
88 | GCAAGGACGAAAGTCTGC (((..(((....)))))) | 44.6 °C | -17.5 kcal/mol
89 | GGATCTCGAAAGAGTTCC (((.(((....))).))) | 46.1 °C | -27.5 kcal/mol
90 | GATGCCGGAAACGGCGTC ((.((((....)))).)) | 62.6 °C | -21.2 kcal/mol
91 | GCTCAGCCGAAAGGCAGC (((..(((....)))))) | 41.1 °C | -13.1 kcal/mol
92 | GCATCTCGAAAGAGTGC (((.(((....)))))) | 53.4 °C | -49.8 kcal/mol
